Assays:
Type in all cases: subcellular
[1] = molecular target: Sodium-dependent serotonin transporter (Rattus norvegicus, UniProt P31652); assay: Binding affinity to SERT in Sprague-Dawley rat brain synaptosomes assessed as induction of [3H]5-HT release by liquid scintillation counting method
In short: (§1)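 Rat synaptosomes with 1 μM reserpine in all buffers; SERT and NET from whole brain minus caudate and cerebellum (900 μg/mL protein), DAT from caudate (90 μg/mL). Preloaded 1 h in Krebs-phosphate buffer with 5 nM [3H]5-HT (SERT) or 9 nM [3H]MPP+ (NET, DAT), with unlabeled blockers of competing transporters. Eight-point curves, 10–10,000 nM, triplicate, 3 occasions. Filtration, scintillation counting; EC50 by non-linear regression.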

[2] = molecular target: Sodium-dependent dopamine transporter (Rattus norvegicus, UniProt P23977); assay: Binding affinity to DAT in Sprague-Dawley rat brain synaptosomes assessed as induction of [3H]MPP+ release by liquid scintillation counting method; in short: as §1
Sodium-dependent dopamine transporter, sequence (P23977 whole entry): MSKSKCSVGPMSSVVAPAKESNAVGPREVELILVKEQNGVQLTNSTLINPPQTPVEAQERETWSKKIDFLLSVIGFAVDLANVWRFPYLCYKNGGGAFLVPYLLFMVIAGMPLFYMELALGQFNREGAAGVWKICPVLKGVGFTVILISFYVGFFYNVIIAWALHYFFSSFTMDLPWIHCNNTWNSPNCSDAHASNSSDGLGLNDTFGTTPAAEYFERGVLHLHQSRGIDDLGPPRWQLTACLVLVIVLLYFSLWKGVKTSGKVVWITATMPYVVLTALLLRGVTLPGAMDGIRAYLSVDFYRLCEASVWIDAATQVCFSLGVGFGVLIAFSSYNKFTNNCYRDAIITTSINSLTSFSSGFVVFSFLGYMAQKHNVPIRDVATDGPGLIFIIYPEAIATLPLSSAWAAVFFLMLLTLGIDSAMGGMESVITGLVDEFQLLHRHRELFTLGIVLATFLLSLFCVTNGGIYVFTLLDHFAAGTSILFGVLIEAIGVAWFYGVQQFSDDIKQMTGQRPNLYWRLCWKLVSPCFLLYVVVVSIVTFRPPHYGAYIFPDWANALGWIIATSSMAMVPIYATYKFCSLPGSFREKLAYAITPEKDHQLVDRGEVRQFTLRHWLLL

[3] = Binding affinity to NET in Sprague-Dawley rat brain synaptosomes assessed as induction of [3H]MPP+ release by liquid scintillation counting method; in short: as §1
[4] = molecular target: Sodium-dependent serotonin transporter (Rattus norvegicus) (UniProt P31652); assay: Binding affinity to SERT in Sprague-Dawley rat brain synaptosomes assessed as induction of [3H]5-HT release by liquid scintillation counting method relative to control
Sodium-dependent serotonin transporter (Rattus norvegicus), sequence (P31652 whole entry): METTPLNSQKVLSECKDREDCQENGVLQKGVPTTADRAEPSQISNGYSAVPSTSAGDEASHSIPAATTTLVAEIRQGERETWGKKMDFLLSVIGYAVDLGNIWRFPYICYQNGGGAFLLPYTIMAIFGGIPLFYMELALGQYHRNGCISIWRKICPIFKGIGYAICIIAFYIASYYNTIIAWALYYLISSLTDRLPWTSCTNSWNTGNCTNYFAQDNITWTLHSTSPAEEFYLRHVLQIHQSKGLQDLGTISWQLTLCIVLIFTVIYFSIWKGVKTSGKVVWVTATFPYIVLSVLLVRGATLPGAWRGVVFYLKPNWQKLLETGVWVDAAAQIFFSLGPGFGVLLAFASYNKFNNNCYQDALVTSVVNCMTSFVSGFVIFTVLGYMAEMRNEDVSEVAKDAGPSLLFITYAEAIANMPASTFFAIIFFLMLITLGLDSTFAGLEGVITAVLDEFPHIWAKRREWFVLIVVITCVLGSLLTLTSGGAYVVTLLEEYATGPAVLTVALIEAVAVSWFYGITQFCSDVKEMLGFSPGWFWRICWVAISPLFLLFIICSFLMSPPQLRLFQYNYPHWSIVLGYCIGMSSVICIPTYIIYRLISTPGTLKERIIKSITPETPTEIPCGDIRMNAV
In short: (§2)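 Release measured in rat synaptosomes preloaded 1 h with 5 nM [3H]5-HT (SERT) or 9 nM [3H]MPP+ (NET, DAT), with reserpine and unlabeled blockers; test drug 10–10,000 nM. Efficacy is % of maximal release, defined as release by tyramine: 100 μM for SERT, 10 μM for DAT and NET. Filtration and scintillation counting; n = 3–4 experiments in triplicate.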

[5] = molecular target: Sodium-dependent dopamine transporter (Rattus norvegicus) (UniProt P23977); assay: Binding affinity to DAT in Sprague-Dawley rat brain synaptosomes assessed as induction of [3H]MPP+ release by liquid scintillation counting method relative to control; in short: as §2
Sodium-dependent dopamine transporter (Rattus norvegicus), sequence (P23977 whole entry): as the sequence (P23977 whole entry) above

[6] = species on record: Rattus norvegicus; assay: Binding affinity to NET in Sprague-Dawley rat brain synaptosomes assessed as induction of [3H]MPP+ release by liquid scintillation counting method relative to control; in short: as §2
[7] = species on record: Rattus norvegicus; assay: Selectivity index, ratio of EC50 for DAT in Sprague-Dawley rat brain synaptosomes to EC50 for SERT in Sprague-Dawley rat brain synaptosomes
[8] = species on record: Rattus norvegicus; assay: Selectivity index, ratio of EC50 for NET in Sprague-Dawley rat brain synaptosomes to EC50 for SERT in Sprague-Dawley rat brain synaptosomes

Sodium-dependent serotonin transporter, sequence (P31652 whole entry): as the sequence (P31652 whole entry) above

| Compound | EC50 [1] [nM] | EC50 [2] [nM] | EC50 [3] [nM] | %max [4] [%] | %max [5] [%] | %max [6] [%] | Ratio EC50 [7] | Ratio EC50 [8] |
| --- | --- | --- | --- | --- | --- | --- | --- | --- |
| CNC(C)C(=O)c1ccc2c(c1)OCO2 (racemic) [METHYLONE] | 242 | 133 | 152 |  |  |  |  |  |
| CNC(C)Cc1ccc2c(c1)OCCO2 (racemic) | 117 | 597 | 325 | 102 | 108 | 91 | 6 | 3 |
| CN[C@@H](C)Cc1ccc2c(c1)OCCO2 | 91 | 276 | 239 | 96 | 103 | 94 |  |  |
| CN[C@H](C)Cc1ccc2c(c1)OCCO2 | 573 | 14600 | 1950 | 97 | 106 | 85 |  |  |
| CNC(C)C(=O)c1ccc2c(c1)OCCO2 (racemic) | 347 | 496 | 327 | 105 | 105 | 84 |  |  |
| CNC(C)Cc1ccc2c(c1)OCO2 (racemic) [MIDOMAFETAMINE] | 61 | 75 | 72 | 98 | 99 | 95 |  |  |
